# Source: PubChem (The Scripps Research Institute Molecular Screening Center)
# M5 PAM: positive allosteric modulators of human muscarinic M5 receptor; AID 624038; P08912; activation, % at 3 µM; CHO-K1 hM5, Fluo-8 calcium, ACh EC20 PAM; 0% = ACh EC20, 100% = ACh EC100; 360,000 compounds, 0.3% hits;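 active means activation above the run cutoff, the mean activation of all test compounds plus 3 SD, cut at about 18% in these data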
# Target sequence (P08912 whole entry, looked up): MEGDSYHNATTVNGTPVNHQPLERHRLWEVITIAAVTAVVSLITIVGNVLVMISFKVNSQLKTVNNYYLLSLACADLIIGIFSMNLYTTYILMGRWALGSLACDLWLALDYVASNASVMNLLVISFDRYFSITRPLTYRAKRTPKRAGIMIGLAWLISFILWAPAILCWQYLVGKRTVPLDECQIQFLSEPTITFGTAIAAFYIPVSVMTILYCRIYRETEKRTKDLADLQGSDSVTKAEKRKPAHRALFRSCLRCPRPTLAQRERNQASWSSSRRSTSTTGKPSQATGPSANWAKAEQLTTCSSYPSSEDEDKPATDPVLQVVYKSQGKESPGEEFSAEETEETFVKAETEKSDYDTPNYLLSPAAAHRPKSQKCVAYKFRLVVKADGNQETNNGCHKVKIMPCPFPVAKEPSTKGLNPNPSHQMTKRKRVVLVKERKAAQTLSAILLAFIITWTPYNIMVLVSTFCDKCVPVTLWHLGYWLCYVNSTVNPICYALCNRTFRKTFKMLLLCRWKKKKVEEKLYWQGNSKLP
#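 Assay system: CHO-K1 hM5 cells. Also added: acetylcholine at EC20 concentration, added after compound. Dosing: 3 µM, single dose. Times: compound preincubation 140 s before EC20 acetylcholine addition. Signal: Fluo-8 calcium fluorescence. Measure: % activation relative to EC20 and EC100 ACh responses. Repeats: singlicate, one well per test compound.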
# CHRM4 agonist: CHRM4 agonism in calcium assay; P08173; CHO-K1 hM4/Gqi5, Fluo-8 calcium fluorescence; vehicle 0%, full acetylcholine response 100%; activation, % at 3 µM; 360,000 compounds, 0.14% hits; AID 624127;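 active means activation above the run mean over all test wells plus 3 SD, cut at about 32% in these data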;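 further: peak over basal fluorescence ratio per well then scaled between controls; 0% = DMSO wells and 100% = acetylcholine at EC100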
# CHRM5 agonist: CHRM5 agonism in calcium assay | P08912 | CHO-K1 hM5 cells, Fluo-8 calcium fluorescence; 0% DMSO wells, 100% maximal acetylcholine response | activation, % at 3 µM | 360,000 compounds, 0.19% hits;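 active means activation above the run's mean over test compounds plus 3 SD, cut at about 23% in these data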;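 further: signal is peak over basal fluorescence ratio across the kinetic read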
# M5 antag: blocks acetylcholine activation of human M5 receptor; P08912; CHO-hM5 cells, Fluo-8 calcium fluorescence, ACh EC80; inhibition, % at 3 µM; 360,000 compounds, 0.59% hits; AID 624040;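 active means inhibition above a per-plate cutoff, the mean of that plate's test compounds plus 3 SD, cut at about 27% in these data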;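 further: 0% = acetylcholine EC80 with DMSO and 100% = DMSO without agonist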
# M4 antag: blocks acetylcholine activation of human M4 receptor. 360,000 compounds, 0.73% hits. P08173. AID 624125. CHO-hM4 cells, ACh EC80, Fluo-8 calcium fluorescence. inhibition, % at 3 µM;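 active means inhibition above its plate's cutoff, the mean inhibition of sample wells plus 3 SD, cut at about 27% in these data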;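 further: 0% = acetylcholine EC80 with DMSO and 100% = DMSO without agonist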
# M4 PAM: potentiates acetylcholine response at human M4 receptor; CHO-K1 hM4/Gqi5, Fluo-8 calcium fluorescence, ACh EC20; 0% = ACh EC20, 100% = maximal ACh; AID 624126; activation, % at 3 µM; 360,000 compounds, 0.4% hits;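 active means activation above its plate's cutoff, the mean activation of sample wells plus 3 SD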
# * = called active by the depositor. Hits are enriched below; roughly 1.8% of the tested compounds scored in any of these assays.
SMILES,M5 PAM,CHRM4 agonist,CHRM5 agonist,M5 antag,M4 antag,M4 PAM
CC1CCCC(NC(=O)COC(=O)COc2ccc(Br)cc2)C1C (centres undefined),-6,0,2,4,4,-2
Cc1cccc(C(=O)N2CCCC(CCC(=O)N3CCN(c4ccccn4)CC3)C2)c1 (centres undefined),-7,5,-3,16,-1,-8
CCN(CC)Cc1ccccc1Sc1ccccc1,-18,0,-9,99*,53*,-17
O=C(Nc1ccc(N2CCOCC2)cc1)Nc1ccc(Cl)c(Cl)c1,-24,43*,15,39*,48*,-18
CC(=O)Nc1ccc(S(=O)(=O)N2CCC(C(=O)NCCC(=O)Nc3ccccc3)CC2)cc1,20*,2,-2,-19,-23,8
COc1ccc(-c2csc(C(O)c3ccc(F)c(F)c3)n2)cc1 (centres undefined),-11,33*,4,14,3,-7
CNC(=O)c1[nH]cnc1C(=O)Nc1ccc(OC)cc1,-7,5,-1,17,0,-6
Cc1nc(CN2CCN(Cc3nc(C(c4ccccc4)c4ccccc4)no3)CC2)cs1,-15,1,-10,34*,26,-19
COC(=O)[C@@]12C[C@@H](CC(=O)N3CCN(C(=O)C4CC4)CC3)C(=O)N(CCc3ccc(OC)c(OC)c3)C1=CCC(C)(C)C2,2,5,0,1,2,0
O=C(Nc1cccc(C(F)(F)F)c1)N1CCC(c2nc(-c3ccc(F)cc3)no2)CC1,-23,16,-2,39*,51*,-18
Cc1cccnc1N1C(=O)c2ccc(C(=O)O)cc2C1=O,1,0,-1,6,-3,5
CCCCn1c(C)cc(C)c(S(=O)(=O)c2ccccc2C)c1=O,1,-1,-12,2,-5,-1
CCOC(=O)COc1ccc(S(=O)(=O)N2CCN(c3ccc(OC)cc3)CC2)cc1,-15,14,-3,33*,9,-9
CC(=O)N1CCN(C(=O)c2cc3c(s2)CCC(C)C3)CC1 (centres undefined),1,2,-3,-4,-23,6
NC(=O)c1ccc[n+](CCC[n+]2cccc(C(N)=O)c2)c1,1,1,-1,-9,-16,16
CC[N+](CC)(CC)CCC(O)(c1ccccc1)C1CCCCC1 (centres undefined),-18,2,-1,99*,99*,-18
N/C(Cc1ccccc1Sc1ccccc1)=N\O,-7,2,0,11,-1,4
Cc1c(C(=O)N2CCc3ccccc3C2)oc2ccc(S(=O)(=O)N3CC(C)CC(C)C3)cc12 (centres undefined),-1,0,-3,5,-1,-5
CCCc1nnc(NC(=O)Cn2c(=O)oc3cc(Br)ccc32)s1,5,22,39*,-3,-6,-3
COc1cccc(NC(=O)c2nc(S(C)(=O)=O)ncc2Cl)c1,-3,-1,-2,18,36*,-3
O=C1CCCCC(=O)[C@H](OC(=O)c2ccccc2)C[C@H](c2ccccc2)O1,-6,2,1,9,-21,9
CCNC(=O)NC(=O)CSc1ccc(S(=O)(=O)N2CCOCC2)cn1,-2,-1,-1,17,5,-3
CCC(C)Sc1cc(-c2nc3cc(C)ccn3c2NC2CCCCC2)ccc1OC (centres undefined),-12,7,-5,19,10,-10
CC(=O)OCCNc1cc(N2CCN(C)CC2)c2noc3c2c1C(=O)c1ccccc1-3,-5,0,1,7,-9,3
O=C(CSc1ccc2ccccc2n1)NCCC1=CCCCC1,-13,-2,-8,30*,-12,-6
SMILES,M5 PAM,CHRM4 agonist,CHRM5 agonist,M5 antag,M4 antag,M4 PAM
N#Cc1ccc(OCC(O)CN2CCN(C(c3ccccc3)c3ccccc3)CC2)cc1 (centres undefined),-18,0,-6,37*,32*,-19
COc1ccc2oc(C(=O)OCC(=O)N(C)c3c(N)n(Cc4ccccc4)c(=O)[nH]c3=O)c(C)c2c1,-3,1,-2,7,8,-1
O=C(Nc1ccc([N+](=O)[O-])cc1)Nc1nc(-c2ccc(Cl)s2)cs1,-15,12,7,31*,26,-10
Cc1ccccc1NC(=S)NC(=O)/C=C/c1ccco1,22*,1,5,-17,-12,-1
O=C(Nc1cc(S(=O)(=O)N2CCOCC2)ccc1O)c1ccc(NS(=O)(=O)c2ccc(Cl)s2)cc1,4,-1,1,-3,5,-5
CCC1=NN2C(=N)/C(=C/c3cc(C)n(Cc4ccccc4)c3C)C(=O)N=C2S1,-26,53*,24*,3,4,-42
Cc1ccc(CNc2ccc(N3CCOCC3)cc2)cc1,6,2,4,-1,-20,14*
O=C(/C(=C\c1ccccc1)c1nc2ccccc2[nH]1)c1ccc(Cl)cc1,-4,2,-2,0,-13,0
COc1ccc(C2c3c(ncn(CCCO)c3=N)Oc3ccc4ccccc4c32)cc1OC (centres undefined),7,1,-2,-4,1,11*
CC(=O)Nc1ccccc1-c1nc2cc(C#N)c(C#N)cc2[nH]c1=O,-4,2,-2,11,-5,0
CN(C(=O)CSc1nc2ccc(Cl)cc2[nH]1)C1CCS(=O)(=O)C1 (centres undefined),23*,0,1,-4,4,7
CC(C)Cc1nn2c(N)c(/C=C3\C=Nc4ccccc43)c(=O)nc2s1,-19,14,3,32*,1,-8
Cc1c(C(=O)OC(C)C(C)C[N+](C)(C)C)oc2ccccc12 (centres undefined),-18,0,-7,12,77*,-22
Cc1ccc(Oc2ccc(OCC(=O)Nc3ccncc3)cc2)cc1,-12,12,6,34*,18,-13
Cc1ccc2ccccc2c1C(O)c1ncc(-c2ccccc2Cl)[nH]1 (centres undefined),-4,4,0,3,-9,-2
CCN1CCN(CC(=O)Nc2ccc3c(c2)OCO3)C(=O)C1=O,-2,2,-1,-1,-36,6
COc1ccc(C(=O)CC(C#N)c2ccc3c(c2)OCO3)cc1OC (centres undefined),-8,3,5,8,-1,-3
COc1ccc(NC(=O)COC(=O)C2CC2)cc1S(=O)(=O)N1CCCCC1,1,3,4,-7,-28,5
CCCCCCCCCCCCCCCC[n+]1cccc2ccccc21,-20,-1,-8,64*,52*,-15
NCCc1nnc(SCc2ccc(F)cc2)o1,3,0,-7,-3,-2,1
